According to ChEMBL document CHEMBL1134066, “A new structural class of selective and non-covalent inhibitors of the chymotrypsin-like activity of the 20S proteasome” (Bioorg Med Chem Lett, 2001):

Organism: Homo sapiens
Test: In vitro inhibitory concentration against Chymotrypsin-like activity of the purified human placenta 20S Proteasome
Type: functional
Outline: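 Purified human placenta 20S proteasome; chymotrypsin-like activity measured by cleavage of the fluorogenic substrate Suc-Leu-Val-Tyr-AMC (AMC release). Trypsin-like (Boc-Leu-Arg-Arg-AMC) and post-glutamyl-peptide hydrolytic-like (Z-Leu-Leu-Glu-AMC) substrates were used for the parallel selectivity assays.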
In the case of `COc1ccc(CN[C@@H](C(=O)N[C@H](C(=O)NCc2ccc(OC)cc2O)C(C)C)[C@H](O)[C@H](Cc2ccccc2)NC(=O)[C@@H](NC(=O)OCc2cc(C)cc(C)c2)C(C)(C)C)cc1`, the IC50 is reported as 1100 nM. For `COc1ccc(CN[C@@H](C(=O)N[C@H](C(=O)NCc2ccc(OC)cc2OC)C(C)C)[C@H](O)[C@H](Cc2ccccc2)NC(=O)[C@@H](NC(=O)OCc2ccccc2)C(C)C)cc1`, the IC50 was > 20000 nM. For `COc1ccc(CN[C@@H](C(=O)N[C@H](C(=O)NCc2ccc(OC)cc2O)C(C)C)[C@H](O)[C@H](Cc2ccccc2)NC(=O)[C@@H](NC(=O)OCc2cccc(C)c2)C(C)(C)C)cc1`, the IC50 was 500 nM. With `COc1ccc(CN[C@@H](C(=O)N[C@H](C(=O)NCc2ccc(OC)cc2O)C(C)C)[C@H](O)[C@H](Cc2ccccc2)NC(=O)[C@@H](N)C(C)(C)C)cc1` the IC50 was 70000 nM. In the case of `COc1ccc(CN[C@@H](C(=O)N[C@H](C(=O)NCc2ccc(OC)cc2O)C(C)C)[C@H](O)[C@H](Cc2ccccc2)NC(=O)[C@@H](NC(=O)Cc2cccc3ccccc23)C(C)(C)C)cc1`, the IC50 is reported as 100 nM. Compound `COc1ccc(CN[C@@H](C(=O)N[C@H](C(=O)NCc2ccc(OC)cc2O)C(C)C)[C@H](O)[C@H](Cc2ccccc2)NC(=O)[C@@H](NC(=O)OC(C)(C)C)C(C)(C)C)cc1` has an IC50 of 27000 nM. `COc1ccc(CN[C@@H](C(=O)N[C@H](C(=O)NCc2ccc(OC)cc2O)C(C)C)[C@H](O)[C@H](Cc2ccccc2)NC(=O)[C@@H](NC(=O)OCc2cccc3ccccc23)C(C)(C)C)cc1` gave an IC50 of 2000 nM. For `COc1ccc(CN[C@@H](C(=O)N[C@H](C(=O)NCc2ccc(OC)cc2O)C(C)C)[C@H](O)[C@H](Cc2ccccc2)NC(=O)[C@@H](NC(=O)CCc2cccc(N)c2)C(C)(C)C)cc1`, the IC50 was 600 nM. For `COc1ccc(CN[C@@H](C(=O)N[C@H](C(=O)NCc2ccc(OC)cc2O)C(C)C)[C@H](O)[C@H](Cc2ccccc2)NC(=O)[C@@H](NC(=O)OCc2cccc(N)c2)C(C)(C)C)cc1`, the IC50 was 600 nM. `COc1ccc(CN[C@@H](C(=O)N[C@H](C(=O)NCc2ccc(OC)cc2O)C(C)C)[C@H](O)[C@H](Cc2ccccc2)NC(=O)[C@@H](NC(=O)OCc2ccccc2)C(C)C)cc1` showed an IC50 of 3300 nM. With `COc1ccc(CN[C@@H](C(=O)N[C@H](C(=O)NCc2ccc(OC)cc2O)C(C)C)[C@H](O)[C@H](Cc2ccccc2)NC(=O)[C@@H](NC(=O)OCc2ccccc2)C(C)(C)C)cc1` the IC50 was 900 nM. For `COc1ccc(CN[C@@H](C(=O)N[C@H](C(=O)NCc2ccccc2O)C(C)C)[C@H](O)[C@H](Cc2ccccc2)NC(=O)[C@@H](NC(=O)OCc2ccccc2)C(C)(C)C)cc1`, the IC50 was 72000 nM.
